Experiment [1] has as its system Radical scavenging activity. The experiment is described as follows: Antioxidant activity assessed as DPPH free radical scavenging activity. Format: functional. The procedure, abridged: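 DPPH in methanol (150 µM) incubated with various compound concentrations at 37 C for 30 min; absorbance read at 517 nm. Percent scavenging = 100 × (Abs control − Abs compound)/Abs control; IC50 obtained by linear regression of percent inhibition against concentration.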
(Loss of DPPH colour is used to gauge radical scavenging.)

The subject of experiment [2] is Brain. In words: Antioxidant activity in Wistar rat brain assessed as inhibition of lipid peroxidation. The format is functional, tissue-based. The method in brief:
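Brain homogenate (10% w/v) of young adult male Wistar rats in 0.15 M KCl, 800g 10 min supernatant. Compounds in DMSO at varying amounts; peroxidation started with FeCl3 plus ascorbic acid, 20 min at 37 C. Stopped with phosphotungstic acid and thiobarbituric acid, heated 100 C 10 min, n-butanol extract read by fluorescence (ex 515/em 555 nm); IC50 from log dose–inhibition curve.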

Experiment [3] can be described thus: Antioxidant activity at 100 ug by ferric reducing antioxidant power assay. Format: functional. The method in brief:
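FRAP reagent: 10 vol 300 mM acetate buffer pH 3.6, 1 vol 10 mM TPTZ in 40 mM HCl, 1 vol 20 mM FeCl3, diluted to 1/3 with methanol, pre-warmed to 37 C. Diluted compound mixed with reagent, 8 min at 37 C, absorbance at 593 nm against methanol blank; expressed as lM ferric reduced to ferrous, calibrated with known ferrous ion.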

Experimental findings from ChEMBL document CHEMBL1140585, “Synthesis and antioxidant properties of substituted 3-benzylidene-7-alkoxychroman-4-ones” (Bioorg Med Chem Lett, 2007) are described below.

Calls of active or inactive are those of the source. The rule behind the calls is not given here. Some results are limits rather than exact numbers.

As a reminder, the IC50 is the concentration at which inhibition is half-maximal.

In the case of `COc1ccc2c(c1)OC/C(=C\c1ccc(O)cc1)C2=O`, the IC50 in experiment [1] and in experiment [2] was over 100 µM in each case. The outcome in experiment [3] was inactive.

For the molecule `COc1ccc2c(c1)OC/C(=C\c1ccc(O)c(O)c1)C2=O`, the IC50 in experiment [1] came out at 27.2 µM; in experiment [2], 12.1 µM. In addition, the Activity in experiment [3] amounted to 71.6.

`COc1ccc2c(c1)OC/C(=C\c1ccccc1OC)C2=O`: the IC50 in experiment [1] and in experiment [2] was over 100 µM throughout. Besides, the result in experiment [3] was inactive.

Turning to `CCOc1ccc2c(c1)OC/C(=C\c1ccc(O)c(O)c1)C2=O`, the concentration for half-maximal inhibition (IC50) in experiment [1] was 24.3 µM; in experiment [2], 11.9 µM. In experiment [3], the Activity was 62.7.

Turning to `O=C1/C(=C/c2ccc(O)c(O)c2)COc2cc(O)ccc21` [SAPPANONE A], the results for the 50% inhibitory concentration (IC50) in experiment [1] and in experiment [2] were 35 µM and 14.3 µM, respectively. In experiment [3], this molecule displayed an Activity of 49.3.

With `CCCOc1ccc2c(c1)OC/C(=C\c1ccc(O)c(O)c1)C2=O`, the IC50 in experiment [1] worked out at 25.4 µM; in experiment [2], 11.4 µM. For the same molecule, the Activity in experiment [3] came out at 53.8.

Turning to `O=C1/C(=C/c2ccc(O)cc2)COc2cc(O)ccc21`, the IC50 in experiment [1] and in experiment [2] was over 100 µM throughout. For the same molecule, the outcome in experiment [3] was inactive.

As for `COc1cccc(/C=C2\COc3cc(OC)ccc3C2=O)c1`, the half-maximal inhibitory concentration (IC50) in experiment [1] and in experiment [2] was over 100 µM each time. For the same molecule, the outcome in experiment [3] was inactive.

With `CCCCOc1ccc2c(c1)OC/C(=C\c1ccc(O)c(O)c1)C2=O`, the figures for the IC50 in experiment [1] and in experiment [2] were 24.5 µM and 11 µM, respectively. For the same molecule, the Activity in experiment [3] is 44.6.

`COc1ccc2c(c1)OC/C(=C\c1cc(OC)c(O)c(OC)c1)C2=O`: the half-maximal inhibitory concentration (IC50) in experiment [1] was 30.8 µM; in experiment [2] it was 11 µM. Further, the Activity in experiment [3] worked out at 61.6.

For `Cc1c(C)c2c(c(C)c1O)CCC(C)(C(=O)O)O2` (stereo unspecified) [TROLOX], the 50% inhibitory concentration (IC50) was found to be 36.3 µM in experiment [1] and 41.6 µM in experiment [2]. In addition, in experiment [3], the Activity worked out at 41.9.

`COc1ccc(/C=C2\COc3cc(OC)ccc3C2=O)cc1`: the IC50 in experiment [1] and in experiment [2] was over 100 µM throughout. In addition, the outcome in experiment [3] was inactive.
